Here are results for six molecules from ChEMBL document CHEMBL4411342, “Pyrrolomycins as antimicrobial agents. Microwave-assisted organic synthesis and insights into their antimicrobial mechanism of action” (Bioorg Med Chem, 2019).

In general, IC50 refers to the midpoint of a concentration-inhibition curve. The inhibition is the drop in the measured response relative to a control, in per cent.

The target in one assay is T1, Sortase A (Staphylococcus aureus, UniProt Q9S446).
T1 sequence (Q9S446 whole entry): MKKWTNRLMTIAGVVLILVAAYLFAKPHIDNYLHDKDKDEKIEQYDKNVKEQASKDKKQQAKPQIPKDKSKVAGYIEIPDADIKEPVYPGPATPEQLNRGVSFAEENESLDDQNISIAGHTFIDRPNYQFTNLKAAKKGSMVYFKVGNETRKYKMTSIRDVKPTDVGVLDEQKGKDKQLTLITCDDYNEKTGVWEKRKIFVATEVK
In words: Inhibition of Staphylococcus aureus SrtA using dabcyl-QALPETGEE-edans as substrate preincubated for 1 hr followed by substrate addition and measured at 1 min interval for 1 hr by fluorescence assay. In outline:
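Recombinant S. aureus SrtA (10 µM) preincubated 1 h at 37 °C in 50 mM Tris-HCl, 5 mM CaCl2, 150 mM NaCl, pH 7.5 with increasing inhibitor levels; FRET peptide added to 50 µM final. Cleavage fluorescence read at ex 350/em 495 nm; progress curves used for IC50. Stocks 10 mM in DMSO; berberine chloride positive control, enzyme-free substrate negative control.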

Another assay has as its system Pseudomonas aeruginosa. Nature of the assay: Antibiofilm activity against Pseudomonas aeruginosa ATCC 15442 after 24 hrs by crystal violet staining based assay. Type of assay: functional, organism-based. The settings on record: ATCC 15442, 24 h. In outline:
(§1)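 Overnight TSB + 2% w/v glucose cultures (37 °C, 24 h) diluted to 0.5 McFarland, inoculated into 96-well plates of TSB/2% glucose with compound (100 µg/mL screen, or 100–0.001 µM for IC50). Static 37 °C, 24 h; wells PBS-washed, 0.1% crystal violet 30 min, solubilized in 33% acetic acid, OD 540 nm. % inhibition vs growth control; duplicates, ≥3 independent experiments.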

In assay [1] the test system is Staphylococcus aureus. In words: Antibiofilm activity against Staphylococcus aureus ATCC 25923 after 24 hrs by crystal violet staining based assay. Type of assay: functional, organism-based. The settings on record: ATCC 25923, 24 h. In outline:
as §1

Assay [2] concerns Staphylococcus aureus. In words: Inhibition of Staphylococcus aureus AtlA assessed as reduction in enzyme activity at 1 uM measured after 24 hrs y methylene blue staining based zymography relative to control. In outline: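 Spent medium from 24 h static S. aureus cultures (1 µM compound; untreated and 0.1% DMSO controls) was centrifuged, and the supernatant was lyophilized and resuspended in Tris-HCl pH 7.4. Proteins were run on 12% SDS-PAGE containing 1 mg/mL Micrococcus lysodeikticus cells. The gel was renatured (Triton X-100 buffer, 37 °C, 16–48 h) and stained with 0.1% methylene blue. Clear bands were quantified by densitometry as lysozyme µg equivalents, in triplicate.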

The test system of assay [3] is Staphylococcus aureus. In words: Inhibition of Staphylococcus aureus AtlA assessed as reduction in biofilm formation at 1 uM measured after 24 hrs. In outline: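 S. aureus overnight culture (TSB + 2% glucose, 37 °C, 200 rpm) inoculated 1:100 into TSB/2% glucose containing 1 µM compound (from DMSO stock) in 24-well plates. Static incubation at 37 °C for 24 h. Biofilm inhibition is expressed relative to untreated cultures. Untreated and 0.1% DMSO controls. Triplicate cultivations.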

For the molecule `O=C(c1cc(Cl)cc(Cl)c1O)c1[nH]c(Cl)c(Br)c1Cl`, the IC50 against Sortase A amounted to 160 µM; in the assay on Pseudomonas aeruginosa, 18.6 µM; in the assay with Staphylococcus aureus [1] it was 0.0247 µM.
Regarding `O=C(c1cc(Cl)cc(Cl)c1O)c1[nH]c(Cl)c(Cl)c1Br`, the half-inhibitory concentration (IC50) on Sortase A worked out at 130 µM; in the assay on Pseudomonas aeruginosa, 170 µM; with Staphylococcus aureus [1], 0.1 µM.
For `O=C(c1cc(Cl)c(Cl)[nH]1)c1cc(Cl)cc(Cl)c1O` the same measures were 300 µM, 236 µM and 0.92 µM.
In the case of `O=C(c1cc(Br)ccc1O)c1[nH]c(Br)c(Cl)c1Br`, the fold change (FC) in the assay with Staphylococcus aureus [2] amounted to 2. In the assay with Staphylococcus aureus [3], the inhibition is under 80%. Further, the IC50 came out at 250 µM against Sortase A, 78.9 µM in the assay with Pseudomonas aeruginosa and 0.0087 µM in the assay on Staphylococcus aureus [1].
For `O=C(c1cc(Br)cc(Br)c1O)c1[nH]c(Br)c(Br)c1Br` the same measures were 2, under 80%, 140 µM, 74.8 µM and 0.0034 µM.
`O=C(c1cc(Cl)cc(Cl)c1O)c1[nH]c(Br)c(Br)c1Br`: the half-maximal inhibitory concentration (IC50) stood at 130 µM against Sortase A, 106 µM in the assay on Pseudomonas aeruginosa and 20.3 µM with Staphylococcus aureus [1].
